{
  "source": "ChEMBL document CHEMBL3580617",
  "about": "“Discovery of Benzimidazole CYP11B2 Inhibitors with in Vivo Activity in Rhesus Monkeys” (ACS Med Chem Lett, 2015)",
  "key": {"Rhesus monkey [1]": {"test_system": "Rhesus monkey", "test": "In-vivo inhibition of CYP11B1 in low sodium diet fed rhesus monkey at free plasma concentration up to 27 nM dosed at 0.01 to 0.3 mg/kg, iv followed by 0.3 mg/kg ACTH dosing and measured 90 mins post ACTH administration by UPLC coupled with tandem mass spectrometry", "format": "functional, organism-based", "details": "Macaca mulatta", "outline": "(§1)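 Anesthetized rhesus monkeys were given i.v. doses from 0.001 to 0.3 mg/kg. Plasma aldosterone and 11-deoxycortisol were quantified by LC-MS at time points up to 180 min postdose, and AUCs were determined for each. Plasma drug was measured at 90 min postdose. Free (unbound) concentrations were calculated from the measured fraction unbound in rhesus plasma.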"}, "Rhesus monkey [2]": {"test_system": "Rhesus monkey", "test": "Reduction in aldosterone levels in low sodium diet fed rhesus monkey assessed as free plasma concentration causing reduction in aldosterone at 0.3 mg/kg, iv followed by 0.3 mg/kg ACTH dosing and measured 90 mins post ACTH administration by UPLC coupled with tandem mass spectrometry", "format": "functional, Macaca mulatta", "outline": "as §1"}, "Rhesus monkey [3]": {"test_system": "Rhesus monkey", "test": "Reduction in aldosterone levels in low sodium diet fed rhesus monkey assessed as free plasma concentration causing reduction in aldosterone at 0.01 mg/kg, iv followed by 0.3 mg/kg ACTH dosing and measured 90 mins post ACTH administration by UPLC coupled with tandem mass spectrometry", "format": "functional, Macaca mulatta", "outline": "as §1"}},
  "note": "The source made the active and inactive calls. The calls are words filed in the database; no cut-off is given here.",
  "data": [
    {"compound": "CC(C)(O)c1cncc(-c2nc3ccc(F)cc3n2C2CC2)c1", "note": "[MSD-CYP11B2]", "values": [
      {"measurement": "inhibition", "setting": "Rhesus monkey [1]", "value": "inactive"},
      {"measurement": "Cp(f)", "setting": "Rhesus monkey [2]", "value": 27, "unit": "nM"},
      {"measurement": "Cp(f)", "setting": "Rhesus monkey [3]", "value": 12, "unit": "nM"}
    ]}
  ]
}
